TAAR1 ag = human TAAR1 agonism. Q96RJ0. CHO RD-HGA16 TAAR1, Fluo-8 calcium fluorescence; vehicle wells 0%, saturating PEA agonist 100%. activation, % at 3 µM. hit rate 0.99% among 360,000;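 active = activation above the mean activation of all test compounds in the run plus 3 SD, cut at about 38% in these data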
Target sequence (Q96RJ0 whole entry, looked up): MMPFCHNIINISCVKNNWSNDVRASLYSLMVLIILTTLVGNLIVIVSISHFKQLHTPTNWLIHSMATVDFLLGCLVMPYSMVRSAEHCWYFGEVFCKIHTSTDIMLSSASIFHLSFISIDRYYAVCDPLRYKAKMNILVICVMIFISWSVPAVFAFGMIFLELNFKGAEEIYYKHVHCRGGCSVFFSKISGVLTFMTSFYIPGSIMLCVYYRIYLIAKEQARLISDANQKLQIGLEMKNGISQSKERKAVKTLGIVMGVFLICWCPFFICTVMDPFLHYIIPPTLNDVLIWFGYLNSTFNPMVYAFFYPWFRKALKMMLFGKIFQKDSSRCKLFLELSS
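Signal – calcium-sensitive Fluo-8 signal, excitation 470-495, emission 515-575 nm · System – RD-HGA16 (CHO) cells co-expressing Gα16 and hTAAR1 · Incubation – 17-24 h seeding, 75 min 37 °C dye, 30 min RT · Compound dosing – 3 µM single concentration · Repeats – no replicates (n 1)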
CHO parental Ca = counter-screen for OX1R antagonists: effect in parental CHO cells | hit rate 0.63% among 330,000 | inhibition, % at 5.6 µM | parental CHO-K1, ATP-induced calcium, Fluo-8 fluorescence;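 active = inhibition above that plate's mean sample inhibition plus 3 SD, cut at about 26% in these data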
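Material: Parental CHO cells | Reagent: ATP | Compound dosing: Single nominal dose of 5.6 µM per compound | Detection: Intracellular calcium via Fluo-8 no-wash fluorescent dye | Read-out: % inhibition of ATP-induced calcium mobilization | Benchmarks: Low control ATP plus DMSO, high control DMSO only | Replicates: Singlicate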
TAAR1 antag = human TAAR1 antagonism; CHO RD-HGA16 TAAR1, Fluo-8 calcium fluorescence, antagonist; Q96RJ0; hit rate 1.5% among 360,000; inhibition, % at 3 µM; AID 624466;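 active = inhibition above a per-plate cutoff, the mean inhibition of test compounds on that plate plus 3 SD, cut at about 49% in these data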
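Test system: CHO RD-HGA16 cells bearing hTAAR1 | Reagent: β-PEA, EC80 | Compound dosing: 3 µM, single point | Schedule: Dye loading 75 min at 37 °C, then 30 min room temperature | Signal: Calcium fluorescence with Fluo-8 | Evaluation: Percent inhibition of PEA-evoked calcium signal, max/basal emission ratio | Control set: DMSO-only wells and EC80 β-PEA-stimulated wells | Repeats: Singlicate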
OX1R antag-1 = human HCRTR1 antagonism | O43613 | CHO/OX1R cells, Fluo-8 calcium fluorescence, orexin A | inhibition, % at 5 µM | hit rate 0.43% among 330,000 | AID 434989;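 active = inhibition above its plate's threshold, mean inhibition of all tested compounds on the plate plus 3 SD, cut at about 37% in these data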
Target sequence (O43613 whole entry, looked up): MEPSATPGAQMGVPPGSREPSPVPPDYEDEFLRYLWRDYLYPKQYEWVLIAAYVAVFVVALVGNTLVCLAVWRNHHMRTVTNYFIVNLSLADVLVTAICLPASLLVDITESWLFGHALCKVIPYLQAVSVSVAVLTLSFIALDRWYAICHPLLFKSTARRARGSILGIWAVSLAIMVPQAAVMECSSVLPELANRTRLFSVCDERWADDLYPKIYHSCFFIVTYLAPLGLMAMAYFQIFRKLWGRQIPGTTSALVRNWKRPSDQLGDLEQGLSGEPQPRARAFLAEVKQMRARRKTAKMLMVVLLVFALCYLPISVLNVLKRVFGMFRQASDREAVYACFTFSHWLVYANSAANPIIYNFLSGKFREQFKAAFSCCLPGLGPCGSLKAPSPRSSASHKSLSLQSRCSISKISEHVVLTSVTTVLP
OX1R antag-2 = blocks the human orexin 1 receptor; O43613; OX1R-expressing cells, FRET antagonist read-out; hit rate 1.8% among 330,000; AID 485270; inhibition, % at 6.6 µM; in the data active = inhibition mostly above about 38%, no sharp cut-off; inactive = mostly below about 40%
Large screens that a line does not name were inactive. This is a sample that favours compounds with a hit; in the whole collection about 3.9% have one here.

COc1ccc(CCn2c(=N)c(C(=O)NC3CCCCC3)cc3c(=O)n4ccccc4nc32)cc1	none
Cc1ccc([C@@H]2CC=C(C(=O)O)[C@H](c3ccccc3)N2S(=O)(=O)c2ccc(C)cc2)cc1	none
COc1ccc(C=NNC(=S)NC23CC4CC(CC(C4)C2)C3)cc1OC	none (no result: CHO parental Ca, OX1R antag-1, OX1R antag-2)
O=C(Nc1ccccc1O)c1ccc2c(c1)C(=O)N(Cc1ccco1)C2=O	TAAR1 antag 51 (no result: CHO parental Ca, OX1R antag-1, OX1R antag-2)
S=C(CN1CCCC1=S)NCCc1ccccc1	TAAR1 ag 40
COCc1cc(N2CCN(C(=O)OC(C)(C)C)C[C@H]2C)ccc1N1CCN(Cc2ccccc2)[C@H](C)C1	none (no result: CHO parental Ca, OX1R antag-1, OX1R antag-2)
C[C@H]1CN([C@@H](C)CO)C(=O)c2cccc(NC(=O)Nc3ccc(C(F)(F)F)cc3)c2O[C@@H]1CN(C)Cc1ccc(Cl)c(Cl)c1	TAAR1 antag 51
CN(C(=O)OC(C)(C)C)c1ccc(-c2nc3ccccc3s2)cc1	none
COc1ccc(C=C2SC(=O)NC2=O)cc1OC	none (no result: CHO parental Ca, OX1R antag-1, OX1R antag-2)
O=C(CSc1ccc(-c2ccc3c(c2)OCO3)nn1)Nc1nccs1	none
CCN(CC)CC(=O)Nc1cccc2c1C(=O)c1ccccc1C2=O	none
COc1ccc(S(=O)(=O)N2CCOC2CNC(=O)C(=O)NCCc2c[nH]c3ccccc23)cc1C (centres undefined)	OX1R antag-2 55
COC(=O)CC(=O)CC(NS(=O)(=O)c1ccc(C)cc1)c1ccccc1 (centres undefined)	none (no result: CHO parental Ca, OX1R antag-1, OX1R antag-2)
O=C(Cc1ccccc1)NCc1ccc(-n2cccc2)cc1	TAAR1 ag 38
CCO[C@@H]1OC(C(=O)N2CCN(Cc3ccc4c(c3)OCO4)CC2)=C[C@H](c2ccc(C(F)(F)F)cc2)[C@H]1CCCO	none
COc1ccc(-c2csc(NC(=O)c3ccc(S(C)(=O)=O)cc3)n2)cc1	TAAR1 antag 53
Cc1ccc2nc3c(cc(C(=O)NC4CCCC4)c(=N)n3CCCn3ccnc3)c(=O)n2c1	OX1R antag-2 84 (no result: TAAR1 ag, TAAR1 antag)
COc1cccc(NC(=O)Cn2nnc(C(=O)Nc3cc(Cl)ccc3OC)c2N)c1	none
CC(Nc1ncnc2ccccc12)c1ccccc1 (centres undefined)	CHO parental Ca 38.2
COc1ccc(OC)c(S(=O)(=O)Oc2ccc(N)c3ccccc23)c1	OX1R antag-2 43
O=C1Nc2ccccc2-n2nnnc2C1N1CCN(C(=O)C2CCCO2)CC1 (centres undefined)	none (no result: CHO parental Ca, OX1R antag-1, OX1R antag-2)
O=S(=O)(NCC1CCCO1)c1cccc2nsnc12 (centres undefined)	OX1R antag-2 41.5
CC(C)(C)NC(=O)C(c1cc2ccccc2o1)n1c(-c2ccc(-c3ccccc3)cc2)nc2ccccc21 (centres undefined)	none (no result: CHO parental Ca, OX1R antag-1, OX1R antag-2)
O=c1nc2n(c3ccc([N+](=O)[O-])cc13)CCCCC2	OX1R antag-2 59
C=CCn1c(=N)c(C(=O)NCCCOC)cc2c(=O)n3cccc(C)c3nc21	OX1R antag-2 61
CCOC(=O)[C@]12CCC=C1N(Cc1cccc3ccccc13)C(=O)[C@H](CC(=O)NCC1CCCCC1)C2	none (no result: CHO parental Ca, OX1R antag-1, OX1R antag-2)
CC(=O)O[C@H]1C=C[C@@H](NC(=O)OC(C)(C)C)C1	none (no result: CHO parental Ca, OX1R antag-1, OX1R antag-2)
O=S1(=O)CC(O)C(O)CS1 (centres undefined)	none (no result: CHO parental Ca, OX1R antag-1, OX1R antag-2)
Nc1ncc(Br)cc1S(=O)(=O)Nc1cc(C(F)(F)F)cc(C(F)(F)F)c1	OX1R antag-2 85
N#C/C(=C(/O)c1ccc2c(c1)OCO2)c1nc2cc(C(F)(F)F)ccc2s1	OX1R antag-2 58.3
CCOC(=O)C1=CCC(c2cc3ccccc3[nH]2)NC1 (centres undefined)	none (no result: CHO parental Ca, OX1R antag-1, OX1R antag-2)
Cc1ccc2c(c1)CCCN2S(=O)(=O)c1cccc(C(=O)Nc2ccccc2C(=O)O)c1	OX1R antag-2 57.5
CCO[C@H]1OC(C(=O)NCc2ccccc2)=C[C@@H](c2ccc3c(c2)OCO3)[C@@H]1CCCO	TAAR1 ag 50
O=C(O)c1cc2nccc(-c3ccc(F)cc3)n2n1	OX1R antag-2 43
O=C(O)CCn1c2ccccc2c2nc3ccccc3nc21	OX1R antag-2 49
COc1ccccc1-c1nnc2sc(-c3ccc(N(C)C)cc3)nn12	OX1R antag-2 69
Cc1ccccc1-c1cc2nc(Oc3ccc4c(c3)OCO4)n(C)c(=O)c2s1	none (no result: CHO parental Ca, OX1R antag-1, OX1R antag-2)
CCN(C(=O)CN1C(=O)c2ccc([N+](=O)[O-])cc2C1=O)C1CCCCC1	OX1R antag-2 56.3
CN(C)C(/C=C/Nc1ccc([N+](=O)[O-])cc1)=C(C#N)C#N	OX1R antag-2 58
Cc1cccnc1CN1CCN(C(=O)c2cc(COc3ccc4ncccc4c3)on2)CC1	CHO parental Ca 59.5, OX1R antag-1 49.2
O=C(Cc1ccccc1)N1O[C@H]2C=C[C@@H]1C2	none (no result: CHO parental Ca, OX1R antag-1, OX1R antag-2)
CCCCNC(=O)C1C2C=CC(C2)C1C(=O)O (centres undefined)	TAAR1 ag 42
CCOC(=O)C1=CCN(S(=O)(=O)c2ccccc2F)C1c1ccc(Cl)c(Cl)c1 (centres undefined)	none (no result: CHO parental Ca, OX1R antag-1, OX1R antag-2)
O=C(O)CCN1C(=O)c2ccc(NC(=O)c3cccs3)cc2C1=O	none
COc1cccc([C@@H]2CC=C(C(=O)O)[C@H](c3ccccc3F)N2S(=O)(=O)c2ccc(C)cc2)c1	none
CSCCC(NC(=O)COc1ccccc1)C(=O)N(C)Cc1ccc(SC)cc1 (centres undefined)	TAAR1 antag 52
CCc1nc2ccc(C(=O)Nc3cc(-c4ccccc4)ccc3OC)cn2c1N(CCN(C)C)CC1CC1	none (no result: CHO parental Ca, OX1R antag-1, OX1R antag-2)
C[C@H]1CN([C@@H](C)CO)C(=O)CCCn2nncc2CO[C@H]1CN(C)S(=O)(=O)c1ccc(Oc2ccccc2)nc1	none (no result: CHO parental Ca, OX1R antag-1, OX1R antag-2)
N#Cc1ccc(COC(=O)c2ccc(N3CCCC3)c([N+](=O)[O-])c2)cc1	none
CCc1ccc(C(C)NC(=S)NCc2ccc(F)cc2)cc1 (centres undefined)	TAAR1 ag 40.3
CCCN1C(=O)c2n[nH]c(C)c2C1c1ccc2c(c1)OCO2 (centres undefined)	none (no result: CHO parental Ca, OX1R antag-1, OX1R antag-2)
O=C(NCCCN1CCCCCC1)C1CCCN(S(=O)(=O)c2cccc3nsnc23)C1 (centres undefined)	none
COCCNC(=O)c1ccc2c(c1)S(=O)(=O)c1cc(Cl)ccc1C2=O	OX1R antag-2 42
COc1ccc(CCNC(=O)C(=O)NCC2OCCN2S(=O)(=O)c2ccc(OC)cc2)cc1 (centres undefined)	none
COc1ccc(S(=O)(=O)N(C)CC(=O)Nc2ccc(C(F)(F)F)cc2)cc1Cl	CHO parental Ca 32
Clc1ccccc1-c1nnc2n1-c1ccccc1SC2	none
O=C(c1cc(-c2ccccc2)nc2ccccc12)N1CCN(c2ccccn2)CC1	none
COc1ccc(-n2nc(C(=O)NCC(=O)N3CCN(c4ccccn4)CC3)c3ccccc3c2=O)cc1OC	TAAR1 antag 57

Bioassay records (PubChem BioAssay)
